The subject of the data set is MS2 coat protein. Description: apparent Kd, MS2 coat protein; higher = weaker binding; RNA-MaP array; FMN 200 µM where present. The procedure, abridged: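 The apparent Kd is reported as the median of filtered per-cluster binding-curve fits. To get these curves, designs transcribed by stalled E. coli RNA polymerase on Illumina sequencing-chip clusters were titrated with SNAP-549-labelled MS2 coat protein from 0.7 or 1.5 nM, doubling to 3 µM. Titrations were run without and then with constant ligand in 100 mM Tris-HCl pH 7.5, 80 mM KCl, 4 mM MgCl2, BSA, DTT, yeast tRNA and Tween-20, and green signal was normalised to red-channel RNA signal and control-cluster median Fmax.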

[1] abbreviates: designed as: OFF switch for flavin mononucleotide, no ligand.
Where [2] appears, read: ligand present: flavin mononucleotide, designed as: OFF switch for flavin mononucleotide.
Setting [3] is: designed as: ON switch for flavin mononucleotide, no ligand.
Setting [4] is: ligand present: flavin mononucleotide, designed as: ON switch for flavin mononucleotide.

The apparent Kd is a dissociation constant that holds for the conditions of the assay. “CGCUAGUCAGGAUAUACGAACAUGUCACAAGACGUGAAGGGACAUGAGGAUCACCCAUGUAGAAGGGACUAGCA”: the “apparent Kd” value runs as follows: under setting [1], 44.1 nM; under setting [2], 171 nM.

On to “CCAUGUUAGCAGGAUAUGCAAUUAUUCUUUUACGCAGAAGGGCUUACAUGAGGAUCACCCAUGUAACAUUUCAU”, for which the “apparent Kd” value came to 18.4 nM under setting [1] and 77.8 nM under setting [2].

For “CCUUUCGGUGUCAGGAUAUACUGCGCCUGGCGCAAGUAGAAGGGACAUGAGGAUCACCCAUGUAGCGGGACCGA”, the “apparent Kd” value came out at 73.7 nM under setting [1] and 81.9 nM under setting [2].

In the case of “AGCUGUGGCCGAGGAUAUCACGAACCAUGGAAAACCAUGGAACUCAAACAUGAGGAUCACCCAUGUGAGAAGGCGGUCUCAGCA”, the “apparent Kd” value is 21.1 nM under setting [1] and 15.9 nM under setting [2].

As for “GUGCAAACAUGAGGAUAUGUAUUAAAUAAUAAUACAGAAGGCAUGUCAAAUGACAUGAGGAUCACCCAUGUUGGCAAAAUGCGC”, the “apparent Kd” value runs as follows: under setting [3], 144 nM; under setting [4], 29.7 nM.

For “UUAUAUAGUGUGAGGAUAUGCUGGUCCUUGGAUCAGCAGAAGGCACAUGAGGAUCACCCAUGUAGUUUAUUAUU”, the “apparent Kd” value by setting is: under setting [1], 30.2 nM; under setting [2], 130 nM.

As for “GGCUAGUGAGGAUAUACGUGCACUCCUCAGUCGCCAGUCGGACAUGAGGAUCACCCAUGUAGAAGGUAUCGGCA”, the “apparent Kd” value runs as follows: under setting [1], 27.8 nM; under setting [2], 30.2 nM.

On to “GUCUCACAUGAGGAUCACCCAUGUGAGGAUAUGGAUUCGCUGGCCGUAGCCAGUGGAUCCAGAAGGCGCGUGAU”, for which the “apparent Kd” value by setting is: under setting [1], 59.1 nM; under setting [2], 58.8 nM.

Consider “GUCCCAGCUGAGGAUAUUAUCUGGCUCGACCGAUAAGAAGGCAGUACAUGAGGAUCACCCAUGUGGUUCGUUCG”, for which the “apparent Kd” value by setting is: under setting [1], 31.5 nM; under setting [2], 70.7 nM.

“AAAUUUUGUCAAGGAUAUGUAUUAUUGAUUUGAAAACAUGAGGAUCACCCAUGUAUAUGGUGGGAACAGAAGGUGAAUAAGUAA”: the “apparent Kd” value under setting [1] was determined as 202 nM and the “apparent Kd” value under setting [2] came to 236 nM.

On to “UACAUGAGGAUCACCCAUGUUAACAUGGUGUUGUUAUAUCUGAGAAGGGUAAUAUUACAUUAAGUACAGGAUAUCAUUGAUGUU”, for which the “apparent Kd” value under setting [1] was 208 nM and the “apparent Kd” value under setting [2] worked out at 46.3 nM.

Take “CGGGUCUGAGGAUAUCCAUCCUCAUACAUGAGGAUCACCCAUGUUCACCCUUGGGUUCCCGGAGAAGGCAGUUUUC”: the “apparent Kd” value under setting [1] came to 153 nM and the “apparent Kd” value under setting [2] was found to be 177 nM.

As for “UUCGGACUAUCAGGAUAUGGUGUAGCCUAGUAAAGGACAUGAGGAUCACCCAUGUACCAUUGGUGCCAGAAGGGAUGAUCCUAC”, the “apparent Kd” value reads like this: under setting [3], 141 nM; under setting [4], 55.3 nM.

Take “CUAUGAACGAUAGGAUAUACUGAGGUUGAGUGGGUAGAAGGAUCGAUAGUGUAGAAGACAUGAGGAUCACCCAUGUUAUGGAUU”: the “apparent Kd” value came to 505 nM under setting [3] and 318 nM under setting [4].

On to “ACCAGUGACACAGGAUAUCCGUGCAUGUAGCACGGAGAAGGGUGUUCCAAUCAACUCACAUGAGGAUCACCCAUGUGCUACUUG”, for which the “apparent Kd” value runs as follows: under setting [3], 176 nM; under setting [4], 59.8 nM.

For “AUUUAGUGCGAGAAGGCGUGGUCACAUGAGGAUCACCCAUGUCAGUACACGAGGAUAUCGAUUCACUGUAUAAACACAAGUGAC”, the “apparent Kd” value by setting is: under setting [3], 53.8 nM; under setting [4], 6.22 nM.

As for “AAAAAACAUGAGGAUCACCCAUGUCAGGAUAUCUGUAUUCAAUCCUCGGAUUGAAUACAGAGAAGGGACAUGGA”, the “apparent Kd” value reads like this: under setting [1], 42 nM; under setting [2], 22.8 nM.

As for “GUCACCUCGUGAGGAUAUACAACACUGCUUCGGCAGUGUAUUAAGAUCACAUGAGGAUCACCCAUGUAGAAGGCACGAGCUGAU”, the “apparent Kd” value runs as follows: under setting [1], 17.2 nM; under setting [2], 221 nM.

For the sequence “GCGUUGUUGUAGAAGGUACAUGAAUACUUUUAUUACCUCAAGUAACAUGAGGAUCACCCAUGUAGUAAGGAUAUACAUGAACGC”, the “apparent Kd” value runs as follows: under setting [3], 35.1 nM; under setting [4], 24.3 nM.

For “AAUAAACUCACAGGAUAUAGCAGAGGUCACGUGAACUUACAGGCGACGAUGCUAGAAGGGUGACCACAUGAGGAUCACCCAUGU”, the “apparent Kd” value was 862 nM under setting [3] and 135 nM under setting [4].

Take “GAAAUACAUGAGGAUCACCCAUGUAAGGAUAUGCUAGCGGUCGGCUGACUGACUGCUAGCAGAAGGUACAUGAU”: the “apparent Kd” value reads like this: under setting [1], 80.9 nM; under setting [2], 108 nM.

For the sequence “GUCAUGUCAGGAUAUGCUUAUGGUGGGUGCUCAGACAUGAUGCAGAAGGGACAUGAGGAUCACCCAUGUACUGU”, the “apparent Kd” value worked out at 35.8 nM under setting [1] and 60.9 nM under setting [2].

Take “UUCGUGCAGCUUUGCUGUACGCGUACAUGAGGAUCACCCAUGUAGGAUAUGGUAGGCCAAGCUUACUAGAAGGAUAUAGUGAUC”: the “apparent Kd” value runs as follows: under setting [1], 95.5 nM; under setting [2], 88.7 nM.

Turning to “ACCAAUGCAGGAUAUACAUGAGGAUCACCCAUGUAUAACCUACAUAGGUGAUCCUCAUGUAGAAGGGCAUUGGA”, the “apparent Kd” value by setting is: under setting [1], 12.8 nM; under setting [2], 10 nM.

As to “GGAUCCAACACAGGAUAUGCUGGACCUUGUCCAGCAGAAGGGUGAAGAACAUGAGGAUCACCCAUGUGGAUCCAUAUAUUUAAU”, the “apparent Kd” value by setting is: under setting [3], 240 nM; under setting [4], 14.6 nM.

As to “GGGUACAUCGGAGGAUAUCAUGUAAAUACAUGAGGAUCACCCAUGUCGAUGGAGACAUCGGAGAUUGAGAAGGCCAAUGUACCG”, the “apparent Kd” value is, setting by setting: under setting [3], 180 nM; under setting [4], 8.76 nM.

Regarding “GGAGCAGGGUGAGGAUAUGUAAAAUUCGAAAGGACAGAAGGCACUUAACCAACAUGAGGAUCACCCAUGUAGGCGACGGCACCA”, the “apparent Kd” value runs as follows: under setting [3], 30 nM; under setting [4], 21.8 nM.

For the sequence “GGAUCGCAAGAAGAUCCAAUACGAACAUGAGGAUCACCCAUGUAGGAUAUGCUAGAAGAAGAGUAGCAGAAGGACAUGUGCCUU”, the “apparent Kd” value was 9.79 nM under setting [1] and 42.7 nM under setting [2].

With “GCACGGCAUGUAGGAUAUGCAUAGCAUUGCUAUGCAGAAGGACAUGAGGAUCACCCAUGUAUGUAUUCCAUACAAUUCCCGUGC”, the “apparent Kd” value came out at 5.86 nM under setting [1] and 12 nM under setting [2].

Regarding “CACGUACAUGAGGAUCACCCAUGUUAGGAUAUGCCGGGUUAGAGCCAACUAAAAACCCGUAGAAGGGACGAAAC”, the “apparent Kd” value amounted to 23.1 nM under setting [1] and 25.3 nM under setting [2].

With “CACGGCGUAUCAGGAUAUGUGGGUGUCUGGACAUGAGGAUCACCCAUGUAAACAGUAUUAGCCGUGCAGAAGGGAUCCGCUGUA”, the “apparent Kd” value by setting is: under setting [3], 39 nM; under setting [4], 65.2 nM.

“AGAUAAGUCACAGGAUAUUCCUACAUUAAUAUGGAAGAAGGGUGAGCAUGAUUCGAUACAUGAGGAUCACCCAUGUAUCCGCGA”: the “apparent Kd” value reads like this: under setting [3], 78.4 nM; under setting [4], 19.7 nM.

As for “UGUUGUAUUACAGGAUAUCUAUUAUUUUUAUUUAGAGAAGGGUAUUCACAUGAGGAUCACCCAUGUAUAUACGAGGAAGAUGUG”, the “apparent Kd” value under setting [3] worked out at 91.5 nM and the “apparent Kd” value under setting [4] was 107 nM.

As for “UAUAUAUAGUAAGGAUAUGUAUAUAUUUUAUCAACAGAAGGUACUGACAUGAGGAUCACCCAUGUUUUAGUGUGGGCAUGUAGA”, the “apparent Kd” value turned out to be 68.7 nM under setting [1] and 70.8 nM under setting [2].

For “AGGUACUAGGGAGGAUAUGGGAAGAUACAUGAGGAUCACCCAUGUUUAAGAAUGCCGAGAGGCAACUAGAAGGCCCUAGUACCU”, the “apparent Kd” value by setting is: under setting [3], 454 nM; under setting [4], 19.8 nM.

Turning to “CCAGGCAGUGUGAGGAUAUGCUGGUGCUUGCAUCAGCAGAAGGCACAUGAGGAUCACCCAUGUGAAGAGCUUGG”, the “apparent Kd” value by setting is: under setting [1], 27.6 nM; under setting [2], 131 nM.

With “GAAUUAUUGAUCCAAUUUUACAACAUGAGGAUCACCCAUGUGCAGGAUAUCGUGUGUUUUAUAUUCGAGAAGGGCAUGAACUUU”, the “apparent Kd” value under setting [1] worked out at 213 nM and the “apparent Kd” value under setting [2] is 495 nM.

As to “AUGACAGGCAGAGCGCAACGGCGAACAUGAGGAUCACCCAUGUAGGAUAUGCUACACAAAGUGUAGCAGAAGGACAUGCGACGA”, the “apparent Kd” value runs as follows: under setting [1], 48.3 nM; under setting [2], 206 nM.

Consider “GCGUGGUUCUAGAAGGUGCUAGCGAUAAGCUAGCAAGGAUAUAGACAUGAGGAUCACCCAUGUCUUUGUGAAAUCGACACACGC”, for which the “apparent Kd” value turned out to be 5.58 nM under setting [1] and 6.39 nM under setting [2].

As to “UCGAACUUUCGUGUAAUUCGCACAUGAGGAUCACCCAUGUACGAGGAUAUGUACCUAAACGGCUAACAGAAGGCGUACUGGGCA”, the “apparent Kd” value under setting [1] was 170 nM and the “apparent Kd” value under setting [2] came out at 106 nM.

As for “AAAGUGCCGACGAAGGAUAUAGCGGGUGAGACAUGAGGAUCACCCAUGUAUGCAGAACUCAUCCUCUAGAAGGUUGAGACGGCUA”, the “apparent Kd” value under setting [3] worked out at 113 nM and the “apparent Kd” value under setting [4] is 177 nM.

On to “UUUGAAUAGGUAGGAUAUACUUUCAAUUUUCUUUUCCUUACAUGAGGAUCACCCAUGUUUACAUUGUAGAAGGACCUCAUUGAU”, for which the “apparent Kd” value under setting [1] came to 215 nM and the “apparent Kd” value under setting [2] was 173 nM.

On to “AUCAGCUCGUCAGGAUAUACAACACUGCUUCGGCAGUAUGAUAAGAUAACAUGAGGAUCACCCAUGUAGAAGGGACGAGCUGAU”, for which the “apparent Kd” value came out at 6.99 nM under setting [1] and 9.17 nM under setting [2].

For the sequence “UUGGACGUCGUAGGGUAUGUAGGAUAUUCCUACAUGAGGAUCACCCAUGUUGACAUGGAAGAAGGACAGAAGGACGAUGUCCAU”, the “apparent Kd” value is 106 nM under setting [3] and 4.37 nM under setting [4].

As to “GCGGGAGGAGGAUAUACAAUCGUGUGACCCGGACCCUAUGGACAUGAGGAUCACCCAUGUAGAAGGUUUCCCUU”, the “apparent Kd” value under setting [1] was found to be 112 nM and the “apparent Kd” value under setting [2] was determined as 568 nM.

As to “UUAUUACGAGGAUAUCGUUUUUAUCACAUGAGGAUCACCCAUGUAAUUUAUGUUUCGUUUCGAGAAGGCGUUUGUU”, the “apparent Kd” value by setting is: under setting [1], 23.4 nM; under setting [2], 19.6 nM.

Take “UCGUGAAGGAUAGGAUAUGGACAUGAGGAUCACCCAUGUACAUGGGAAUGAAUACUGAAUUUGUACUAGAAGGGUUACAUAAAU”: the “apparent Kd” value amounted to 44.4 nM under setting [1] and 39.5 nM under setting [2].

On to “AACUAAGUAUUAAUGGUGUCUGACAGAAGGCAAUAGAAUGAGACCGACAUGAGGAUCACCCAUGUUGAGGAUAUGUCUUGCUAC”, for which the “apparent Kd” value runs as follows: under setting [1], 6.44 nM; under setting [2], 6.73 nM.

These data come from the EternaBench riboswitch data.
